In data set [1] the target is recombinant human aminoimidazole carboxamide ribonucleotide transformylase (hAICAR Tfase) (Homo sapiens, UniProt P31939). In words: hAICAR Tfase enzyme inhibition assay. It is filed as biochemical. In outline:
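Recombinant human enzyme; method otherwise follows earlier work. Reaction kinetics followed for 2 min after initiation. Ki obtained from Dixon plots.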

Data set [2] has as its system CCRF-CEM/FPGS^-. In words: Growth inhibition assay, FPGS-deficient mutant cells. The format is cell-based, human. To be noted: read-out: CCRF-CEM/FPGS^- IC50, (−) T, (−) H.
For data set [3] the following is noted: alleviated by folic acid co-supplementation; cited from earlier work.
The subject of data set [4] is CCRF-CEM human leukemia cell lines. In words: Growth inhibition assay, CCRF-CEM. It is filed as cell-based.
For data set [5] the test system is unchanged. To be noted: read-out: IC50, cell-based growth inhibition; reported as low as; cited from earlier work.
Data set [6] has as its system CCRF-CEM/MTX. In words: Growth inhibition assay, RFC-deficient mutant cells. It is filed as cell-based, human. Conditions: read-out: CCRF-CEM/MTX IC50, (−) T, (−) H.
The subject of data set [7] is solid murine and human tumors. To be noted: tumors that did not respond to methotrexate; cited from earlier work.
Data set [8] concerns the target GAR Tfase. Conditions: read-out: Ki, GAR Tfase; cited from earlier work.
Data set [9] deals with anti-folate resistant human leukemia cell lines. Conditions: cited from earlier work.
[10] abbreviates: read-out: Inhibition Ki, hAICAR Tfase, Dixon plots.
Where [11] appears, read: read-out: CCRF-CEM IC50, (+) T, (−) H, with thymidine, no hypoxanthine.
The mark [12] stands for this setting: read-out: CCRF-CEM IC50, (−) T, (+) H, no thymidine, with hypoxanthine.
Setting [13] is: read-out: CCRF-CEM IC50, (−) T, (−) H, Table 1, no thymidine, no hypoxanthine.
The mark [14] stands for this setting: read-out: CCRF-CEM IC50, (−) T, (−) H, Table 2, parent cell line.

Consider eight compounds from paper PMC3823235 (Biochemistry, 2013).

Broadly, the Ki is a dissociation constant, usually derived from enzyme kinetics or from competition with a known ligand.

Like-named read-outs stand apart in the source and are kept apart here.

Chain of recombinant human aminoimidazole carboxamide ribonucleotide transformylase (hAICAR Tfase) (P31939 whole entry): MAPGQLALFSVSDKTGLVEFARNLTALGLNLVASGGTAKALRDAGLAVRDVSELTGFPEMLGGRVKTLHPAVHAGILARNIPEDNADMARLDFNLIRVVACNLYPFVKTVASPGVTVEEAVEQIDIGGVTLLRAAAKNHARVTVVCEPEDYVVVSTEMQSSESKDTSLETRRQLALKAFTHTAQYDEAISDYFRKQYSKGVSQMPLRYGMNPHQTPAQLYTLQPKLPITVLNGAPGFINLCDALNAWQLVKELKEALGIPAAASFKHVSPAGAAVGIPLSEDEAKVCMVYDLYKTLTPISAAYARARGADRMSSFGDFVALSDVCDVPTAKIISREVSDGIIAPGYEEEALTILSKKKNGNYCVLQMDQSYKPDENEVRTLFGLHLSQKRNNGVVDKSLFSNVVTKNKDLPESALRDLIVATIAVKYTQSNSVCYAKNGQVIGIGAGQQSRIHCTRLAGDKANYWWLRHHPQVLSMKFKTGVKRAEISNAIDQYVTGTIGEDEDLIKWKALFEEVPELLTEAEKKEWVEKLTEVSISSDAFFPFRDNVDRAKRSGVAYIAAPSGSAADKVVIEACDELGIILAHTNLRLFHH

In the case of `Nc1nc2c(c(=O)[nH]1)C[C@@H](CCc1ccc(C(=O)N[C@@H](CCC(=O)O)C(=O)O)cc1)CN2` [3 Lometrexol, Lometrexol], in data set [1], the Ki was above 100000 nM. Besides, the IC50 in data set [2] (Homo sapiens, CCRF-CEM) is above 10000 nM; in data set [4] (Homo sapiens, CCRF-CEM, read-out: CCRF-CEM IC50, (−) T, (+) H), above 10000 nM; in data set [5] it was 2.9 nM. The “Adverse effect in patients” value in data set [3] was “some patients suffered cumulative myelosuppression”.

For the compound `CS[C@H](CCCc1c(N)nc(N)[nH]c1=O)c1ccc(C(=O)NC(CCC(=O)O)C(=O)O)cc1` (stereo partly drawn) [10R-8, 10R-methylthio-DDACTHF], the Ki in data set [1] (setting [10]) is above 100000 nM. For the same compound, the IC50 in data set [4] (setting [11]) is 80 nM; in [4] (setting [12]), above 10000 nM; in [4] (setting [13]), 80 nM; in data set [4] (read-out: IC50, CCRF-CEM growth inhibition), 80 nM; in [6], 70 nM.

`CS[C@@H](CCCc1c(N)nc(N)[nH]c1=O)c1ccc(C(=O)NC(CCC(=O)O)C(=O)O)cc1` (stereo partly drawn) [10S-7, 10S-methylthio-DDACTHF]: the Ki in data set [1] (setting [10]) is above 100000 nM. The IC50 is 5000 nM in [2] (FPGS-deficient mutant); 70 nM in [4] (setting [11]); above 10000 nM in data set [4] (setting [12]); 50 nM in data set [4] (setting [13]); 60 nM in data set [4] (setting [14]); 60 nM in [6].

As to `Nc1nc(N)c(CCCCc2ccc(C(=O)NC(CCC(=O)O)C(=O)O)cc2)c(=O)[nH]1` (stereo not shown) [DDACTHF], the Ki in data set [1] (setting [10]) came to 20000 nM. Moreover, the IC50 in data set [2] (FPGS-deficient mutant) is above 10000 nM; in data set [4] (setting [11]), 3600 nM; in [4] (setting [12]), above 10000 nM; in data set [4] (setting [13]) it was 2700 nM; in data set [4] (setting [14]) it was 2700 nM; in data set [6], above 100000 nM.

`Nc1nc2c(c(=O)[nH]1)CC(CCc1ccc(C(=O)N[C@@H](CCC(=O)O)C(=O)O)cc1)CN2` (stereo partly shown) [DDATHF, 5,10-dideaza-5,6,7,8-tetrahydrofolic acid]: the “In vivo antitumor effect” value in [7] was “effective in vivo against solid murine and human tumors”.

Take `Nc1nc2ccc(CC(C=O)c3ccc(C(=O)N[C@@H](CCC(=O)O)C(=O)O)cc3)cc2c(=O)[nH]1` (stereo partly shown) [compound 4, 10-formyl-TDAF]: in [8], the Ki is 260 nM.

With `Nc1nc(N)c(CCCC(C(=O)C(F)(F)F)c2ccc(C(=O)N[C@@H](CCC(=O)O)C(=O)O)cc2)c(=O)[nH]1` (stereo partly shown) [compound 5, 10-CF3CO-DDACTHF], the Ki in data set [1] (setting [10]) was above 100000 nM; in data set [8], 15 nM. The IC50 in data set [2] (FPGS-deficient mutant) was above 10000 nM; in data set [4] (setting [11]), 17 nM; in data set [4] (setting [12]) it was above 10000 nM; in [4] (setting [13]), 16 nM.

`COc1cc(NCc2ccc3nc(N)nc(N)c3c2C)cc(OC)c1OC` [neutrexin (trimetrexate), trimetrexate]: the “Sensitivity of resistant cells with 90–99% loss of FPGS activity” value in data set [9] was “marked hypersensitivity”.
